Experimental data: ChEMBL document CHEMBL3351249, “Potent cholesteryl ester transfer protein inhibitors of reduced lipophilicity: 1,1'-spiro-substituted hexahydrofuroquinoline derivatives” (J Med Chem, 2014); call rule not given here

What was measured:
[1] = Drug concentration in testes of hemizygous human CETP transgenic mouse at 10 mg/kg, po dosed for 5 consecutive days measured on day 3 after cessation of drug treatment; type: ADME, organism-based, Testis; parameters: dose 10 mg/kg, route oral; details: in vivo
Procedure, shortened: (§1)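 Male hCETP transgenic mice given oral doses for 5 days in 0.5% hydroxyethylcellulose. Tissues and plasma collected at day 3 and day 21 after the last dose. Fat diluted 6:1 with acetonitrile and homogenized. Analysis by LC/MS/MS on a C18 column with QCs at 4.0−1000 nM, accepted within 30% of target.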

Plasma [2] = experiment: Plasma concentration in hemizygous human CETP transgenic mouse at 10 mg/kg, po dosed for 5 consecutive days measured on day 5 and day 7 post dose; type: ADME, organism-based; parameters: dose 10 mg/kg, route oral; details: in vivo
[3] = Drug concentration in adipose fat of hemizygous human CETP transgenic mouse at 10 mg/kg, po dosed for 5 consecutive days measured on day 3 after cessation of drug treatment; type: ADME, organism-based, Adipose tissue; parameters: dose 10 mg/kg, route oral; details: in vivo; procedure, shortened: as §1
Muscle tissue [4] = experiment: Drug concentration in muscle of hemizygous human CETP transgenic mouse at 10 mg/kg, po dosed for 5 consecutive days measured on day 21 after cessation of drug treatment; type: ADME, organism-based; parameters: dose 10 mg/kg, route oral; details: in vivo; procedure, shortened: as §1
Mus musculus = experiment: Increase in HDL-cholesterol in hemizygous human CETP transgenic mouse at 10 mg/kg, po dosed for 5 consecutive days; type: functional
Procedure, shortened: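 Male hemizygous hCETP or hCETP/hApoB100 transgenic mice, 26−30 weeks, chow-fed. Compound suspended in 0.5% aqueous hydroxyethylcellulose, oral gavage each morning for 5 or 14 days. EDTA blood taken 7 h post-dose (fed for 5-day, after 4 h fast for 14-day) from vena facialis under isoflurane. HDL/LDL cholesterol measured on Cobas Integra 400 Plus. Mean ± SEM, one-way ANOVA with Bonferroni.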

Kidney [5] = experiment: Drug concentration in kidney of hemizygous human CETP transgenic mouse at 10 mg/kg, po dosed for 5 consecutive days measured on day 3 after cessation of drug treatment; type: ADME, organism-based; parameters: dose 10 mg/kg, route oral; details: in vivo; procedure, shortened: as §1
[6] = Drug concentration in adipose fat of hemizygous human CETP transgenic mouse at 10 mg/kg, po dosed for 5 consecutive days measured on day 21 after cessation of drug treatment; type: ADME, organism-based, Adipose tissue; parameters: dose 10 mg/kg, route oral; details: in vivo; procedure, shortened: as §1
Plasma [7] = experiment: Drug concentration in plasma of hemizygous human CETP transgenic mouse at 10 mg/kg, po dosed for 5 consecutive days measured on day 3 after cessation of drug treatment; type: ADME, organism-based; parameters: dose 10 mg/kg, route oral; details: in vivo; procedure, shortened: as §1
Kidney [8] = experiment: Drug concentration in kidney of hemizygous human CETP transgenic mouse at 10 mg/kg, po dosed for 5 consecutive days measured on day 21 after cessation of drug treatment; type: ADME, organism-based; parameters: dose 10 mg/kg, route oral; details: in vivo; procedure, shortened: as §1
[9] = Terminal elimination half life in healthy human administered as single oral dose; type: ADME, organism-based; details: in vivo, read-out: beta t1/2 (converted)
[10] = Drug concentration in testes of hemizygous human CETP transgenic mouse at 10 mg/kg, po dosed for 5 consecutive days measured on day 21 after cessation of drug treatment; type: ADME, organism-based, Testis; parameters: dose 10 mg/kg, route oral; details: in vivo; procedure, shortened: as §1
Liver = experiment: Drug concentration in liver of hemizygous human CETP transgenic mouse at 10 mg/kg, po dosed for 5 consecutive days measured on day 3 after cessation of drug treatment; type: ADME, organism-based; parameters: dose 10 mg/kg, route oral; details: in vivo; procedure, shortened: as §1
Muscle tissue [11] = experiment: Drug concentration in muscle of hemizygous human CETP transgenic mouse at 10 mg/kg, po dosed for 5 consecutive days measured on day 3 after cessation of drug treatment; type: ADME, organism-based; parameters: dose 10 mg/kg, route oral; details: in vivo; procedure, shortened: as §1

Drug uptake [1]: Active
concentration (Plasma [2]): 507 nM
Drug uptake [3]: Active
Drug uptake (Muscle tissue [4]): Active
Drug uptake (Kidney [5]): Active
Drug uptake [6]: Active
Drug uptake (Plasma [7]): Active
Drug uptake (Kidney [8]): Active
half-life [9]: 83 h
Drug uptake [10]: Active
Drug uptake (Liver): Active
Drug uptake (Muscle tissue [11]): Active
SMILES: COc1cc(F)c(C(C)C)cc1-c1ccc(C(F)(F)F)cc1CN1C(=O)O[C@H](c2cc(C(F)(F)F)cc(C(F)(F)F)c2)[C@@H]1C [ANACETRAPIB]
Activity (Mus musculus): 50.5%
